Results on 7 molecules are retold here after publication PMC9468506 (Current Research in Food Science, 2022).

As usually defined, the IC50 is the concentration needed to halve the response being measured.

≈ marks a conversion by molar mass, not a printed value. Read-outs that look alike come from different tables or passages of the source. Where only a bound is given, the exact number is not on record here.

In one test the test system is anti-PBZ mAb. The test is described as follows: TRFMs-LFIA competitive lateral flow immunoassay with anti-PBZ mAb immunoprobe. Format: binding, mouse. The settings on record: for IC50: TRFMs-LFIA, coating antigen PBZ-2-BSA, optimal conditions; for CR: cross reactivity = IC50 (PBZ)/IC50 (structural analogue) x 100. Put shortly: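 Anti-analyte mAb coupled by EDC/NHS to carboxylated time-resolved fluorescent microspheres, activated in MES pH 6.0. Nitrocellulose strip has a T line of coating antigen (2 mg/mL) and a C line of goat anti-mouse IgG (0.16 mg/mL). Probe (7.5 μg/mL stock) and 100 μL standard are premixed 3 min, then the strip is dipped 3 min. The T/C fluorescence ratio gives B/B0 against log concentration. IC50 is taken at 50% B/B0, and CR = IC50 (analyte)/IC50 (analogue) × 100.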

Test [1] deals with anti-PBZ antibody (mAb or pAb). The settings on record: icELISA, cited from earlier work.
The next test concerns anti-PBZ pAb. The settings on record: TRFIA, water and soil, ref Liu et al. (2016); cited from earlier work.

In the test with anti-PBZ mAb, `CC(C)(C)C(O)(CCc1ccc(Cl)cc1)Cn1cncn1` (stereo not drawn) [Tebuconazole] registered an IC50 greater than 10 µg/mL and a CR of less than 0.1%.
As for `CC(C)(C)C(O)C(Oc1ccc(Cl)cc1)n1cncn1` (stereo not drawn) [Triadimenol], in the test with anti-PBZ mAb, the IC50 stood at 0.92421 µg/mL (≈ 3.12 µM) and the CR is 1.01%.
Consider `CC(C)(C)[C@@H](O)[C@@H](Cc1ccc(Cl)cc1)n1cncn1` [Paclobutrazol], for which the IC50 in test [1] (mAb, soil, ref Jin (2019)) was 0.0116 µg/mL (≈ 0.0395 µM); in test [1] (mAb, wheat, ref Cao et al. (2014)), 0.0087 µg/mL (≈ 0.0296 µM); in test [1] (pAb, fruits, ref Ouyang et al. (2020)), 0.01326 µg/mL (≈ 0.0451 µM); in test [1] (pAb, water and soil, ref Wang (2016)) it was 0.02135 µg/mL (≈ 0.0727 µM); in the test with anti-PBZ pAb, 0.00109 µg/mL (≈ 0.00371 µM). In the test on anti-PBZ mAb, the CR amounted to 100%.
In the case of `CC(C)(C)C(O)/C(=C\c1ccc(Cl)cc1)n1cncn1` (stereo not drawn) [Uniconazole], in the test with anti-PBZ mAb, the IC50 stood at 3.81516 µg/mL (≈ 13.1 µM) and the CR turned out to be 0.25%.
The like results for Diniconazole were, in that order, greater than 10 µg/mL and less than 0.1%.
The matching figures for `CCCCC(O)(Cn1cncn1)c1ccc(Cl)cc1Cl` (stereo not drawn) [Hexaconazole]: greater than 10 µg/mL and less than 0.1%.
The matching figures for `CC(C)(C)C(=O)C(Oc1ccc(Cl)cc1)n1cncn1` (stereo not drawn) [Triadimefon]: 0.44371 µg/mL (≈ 1.51 µM) and 2.10%.
